Assay results published in ChEMBL document CHEMBL1777791, “Protective effect of ε-viniferin on β-amyloid peptide aggregation investigated by electrospray ionization mass spectrometry” (Bioorg Med Chem, 2011).
Activity calls are given as the source filed them. The rule behind the calls is not given here.

How the values were obtained:
[1] = Inhibition of amyloid beta (1 to 40) fibril formation at 10 uM by UV-visible spectrometry analysis
In short: (§1)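 Full-length Aβ stock (1 mM) prepared in sterile water at 4 °C by brief vortexing, then sonicated 10 min. Polyphenol stock 1 mg/mL in MeOH. Reaction used 10 mM phosphate buffer, pH 7.2, 50 µM peptide final and polyphenol at 5 or 10 µM final. Fibril formation followed by UV–visible spectrophotometry.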

[2] = tested on: PC-12; assay: Antiamyloidogenic activity in rat PC12 cells assessed as protection against amyloid beta (25 to 35)-induced cell death at 10 uM after 24 hrs by MTT assay; type: functional
In short: (§2)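 PC12 cells kept in DMEM-Glutamax with 15% heat-inactivated horse serum, 2.5% FBS and antibiotics at 37 °C, 10% CO2, on poly-D-lysine. Seeded 10,000 cells/well and grown 24 h. Aβ was preincubated with or without compound at 37 °C for 48 h, diluted in medium and added (Aβ final 10 µM). After 24 h, MTT 0.5 mg/ml for 3 h at 37 °C, DMSO solubilisation, A595. Read-out is % of control cells.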

[3] = Inhibition of amyloid beta (25 to 35) fibril formation at 10 uM by UV-visible spectrometry analysis
In short: (§3)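 Aβ(25-35) stock (1 mM) prepared in sterile water at 4 °C by brief vortexing, then sonicated 10 min. Polyphenol stock 1 mg/mL in MeOH. Reaction used 10 mM phosphate buffer, pH 7.2, 100 µM peptide final and polyphenol at 5 or 10 µM final. Fibril formation followed by UV–visible spectrophotometry.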

[4] = Binding affinity to amyloid beta (1 to 40) assessed as non-covalent protein-compound complex formation at 10 uM using 35% methanol by electrospray ionization mass spectrometry analysis
In short: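 ESI ion-trap MS by direct infusion at 180 µL/h. Aβ(1-40) and compound mixed 1:1 molar (10 µM) in 35% methanol. Spectra recorded over m/z 150–2000 in positive and negative ion modes at normal scan resolution. Non-covalent complex ions identified.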

[5] = Inhibition of amyloid beta (1 to 42) fibril formation at 5 uM by UV-visible spectrometry analysis; in short: as §1
[6] = Inhibition of amyloid beta (1 to 40) fibril formation at 5 uM by UV-visible spectrometry analysis; in short: as §1
[7] = Inhibition of amyloid beta (25 to 35) fibril formation by UV-visible spectrometry analysis; in short: as §3
[8] = Inhibition of amyloid beta (1 to 42) fibril formation at 10 uM by UV-visible spectrometry analysis; in short: as §1
[9] = tested on: PC-12; assay: Cytotoxicity against rat PC12 cells up to 10 uM after 24 hrs by MTT assay; settings: pc-12, 24 h
[10] = tested on: PC-12; assay: Antiamyloidogenic activity in rat PC12 cells assessed as protection against amyloid beta (1 to 40)-induced cell death at 10 uM after 24 hrs by MTT assay; type: functional; in short: as §2
[11] = tested on: PC-12; assay: Antiamyloidogenic activity in rat PC12 cells assessed as protection against amyloid beta (1 to 42)-induced cell death at 10 uM after 24 hrs by MTT assay; type: functional; in short: as §2

SMILES | inhibition [1] | Activity [2] | inhibition [3] | Activity [4] | inhibition [5] | inhibition [6] | IC50 [7] | inhibition [8] | Activity [9] | Activity [10] | Activity [11]
OC[C@H]1O[C@@H](Oc2cc(/C=C/c3ccc(O)cc3)c3c(c2)O[C@H](c2ccc(O)cc2)[C@H]3c2cc(O)cc(O)c2)[C@H](O)[C@@H](O)[C@@H]1O | 97% | 80% | 93% | Active | 70% | 59% | < 1000 nM | 89% | Non-toxic | 79% | 87%
Oc1ccc(/C=C/c2cc(O)cc(O)c2)cc1 | 52% | – | 63% | – | – | 22% | – | 61% | – | – | –
O=C(O)/C=C/c1ccc(O)cc1 | – | – | – | inactive | – | – | – | – | – | – | –
